From ChEMBL document CHEMBL1133727, “Structure-activity relationships in a series of bisquaternary bisphthalimidine derivatives modulating the muscarinic M(2)-receptor allosterically” (J Med Chem, 2000)

Columns and labels:
[1] = biological target: T1, Muscarinic acetylcholine receptor M2 (Sus scrofa, UniProt P06199); experiment: Inhibition of [3H]- N-methyl-scopolamine ([3H]NMS) dissociation from porcine cardiac M2-receptors; conditions: read-out: Log 1/EC50 (converted)
T1 sequence (P06199 whole entry): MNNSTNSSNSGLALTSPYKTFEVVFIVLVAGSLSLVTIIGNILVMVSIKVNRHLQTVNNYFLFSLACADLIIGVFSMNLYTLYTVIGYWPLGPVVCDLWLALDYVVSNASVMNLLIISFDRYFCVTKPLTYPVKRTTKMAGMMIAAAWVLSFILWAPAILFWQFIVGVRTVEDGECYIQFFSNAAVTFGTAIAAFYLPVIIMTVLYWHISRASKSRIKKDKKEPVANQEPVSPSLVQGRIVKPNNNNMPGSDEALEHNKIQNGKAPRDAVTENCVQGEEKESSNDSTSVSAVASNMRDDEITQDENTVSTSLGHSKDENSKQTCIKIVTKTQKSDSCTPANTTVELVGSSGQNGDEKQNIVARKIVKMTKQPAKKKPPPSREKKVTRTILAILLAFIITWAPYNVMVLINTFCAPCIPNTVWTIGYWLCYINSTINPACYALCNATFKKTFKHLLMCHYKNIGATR
Outline: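 Porcine heart ventricular myocardium homogenate, stored at −80 °C. Membranes preincubated 30 min with [3H]NMS in 3 mM MgHPO4, 50 mM Tris, pH 7.3, 37 °C. Dissociation started with 1 µM atropine, with or without test compound. Bound ligand collected by filtration and counted by liquid scintillation. Monoexponential fit gave apparent k−1; EC50 for k−1 reduced to 50% of control, from four-parameter logistic fit.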

[2] = Partition coefficient (logP); assay type: physicochemical; conditions: octanol/water

Structure (SMILES) | EC50 [1] [nM] | logP [2]
C[N+](C)(CCCCCC[N+](C)(C)CCCN1C(=O)c2ccccc2/C1=C/c1ccccc1)CCCN1C(=O)c2ccccc2/C1=C/c1ccccc1 | 85.1 | 2.96
C[N+](C)(CCCCCC[N+](C)(C)CCCN1C(=O)c2ccccc2C1Cc1ccccc1)CCCN1C(=O)c2ccccc2C1Cc1ccccc1 (centres undefined) | 1000 | 3.65
C[N+](C)(CCCCCC[N+](C)(C)CCCN1C(=O)c2ccccc2C1=O)CCCN1C(=O)c2ccccc2C1=O | 1410 | 1.46
C[N+](C)(CCCCCC[N+](C)(C)CCCN1Cc2ccccc2C1=O)CCCN1Cc2ccccc2C1=O | 2000 | 1.55
CC(C)SC1c2ccccc2C(=O)N1CCC[N+](C)(C)CCCCCC[N+](C)(C)CCCN1C(=O)c2ccccc2C1SC(C)C (centres undefined) | 1260 | 2.92
C[N+](C)(CCCCCC[N+](C)(C)CCCN1C(=O)c2ccccc2C1c1ccccc1)CCCN1C(=O)c2ccccc2C1c1ccccc1 (centres undefined) | 794 | 3.4
CCOC1c2ccccc2C(=O)N1CCC[N+](C)(C)CCCCCC[N+](C)(C)CCCN1C(=O)c2ccccc2C1OCC (centres undefined) | 2290 | 2.07
C[N+](C)(CCCCCC[N+](C)(C)CCCN1C(=O)c2ccccc2/C1=C\c1ccccc1)CCCN1C(=O)c2ccccc2/C1=C/c1ccccc1 | 66.1 | 2.96
CC(C)OC1c2ccccc2C(=O)N1CCC[N+](C)(C)CCCCCC[N+](C)(C)CCCN1C(=O)c2ccccc2C1OC(C)C (centres undefined) | 1580 | 2.48
C[N+](C)(CCCCCC[N+](C)(C)CCCN1C(=O)c2ccccc2C1O)CCCN1C(=O)c2ccccc2C1O (centres undefined) | 6030 | 1.45
C[N+](C)(CCCCCC[N+](C)(C)CCCN1C(=O)c2ccccc2/C1=C\c1ccccc1)CCCN1C(=O)c2ccccc2/C1=C\c1ccccc1 | 70.8 | 2.96
COC1c2ccccc2C(=O)N1CCC[N+](C)(C)CCCCCC[N+](C)(C)CCCN1C(=O)c2ccccc2C1OC (centres undefined) | 6760 | 1.72
